# Calls of active or inactive are those of the source. The rule behind the calls is not given here.
# Key:
# [1] = system: Trypanosoma brucei brucei; assay: Trypanocidal activity against bloodstream stage of Trypanosoma brucei brucei AnTat1.1E after 72 hrs by WST-1 assay; assay type: functional, organism-based
# Outline: (§1)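 Bloodstream trypanosomes (6000/well) in log phase were treated in IMDM with 10% FCS for 72 h at 37 °C, 5% CO₂. Compounds were 11-step serial dilutions from DMSO stocks, final DMSO at most 0.25%. Controls were DMSO and 10 μM 3′-deoxyadenosine. Where stated, 1.5 μM deoxycoformycin was co-added. Readout was WST-1 for 2 h, A450. EC50 came from variable-slope nonlinear regression.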
# [2] = Displacement of [2,8-3H]-adenosine from Trypanosoma brucei AT1/P2 expressed in bloodstream stage of Trypanosoma brucei brucei B48
# Outline: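 Bloodstream T. b. brucei B48 clone with endogenous TbAT1 deleted and TbAT1 overexpressed. Cells were incubated 20 s with 0.05 μM [2,8-³H]adenosine plus competitor (typically 10 nM–100 μM). Uptake was stopped with ice-cold 1 mM adenosine and centrifugation through oil. Ki came from competition curves, triplicates on at least three occasions.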
# [3] = system: Trypanosoma brucei brucei; assay: Trypanocidal activity against bloodstream stage of Trypanosoma brucei brucei AnTat1.1E infected in C57BL6J (B6) mouse assessed as reduction of parasitemia at 4 mg/kg, ip qd administered for 10 days measured after 18 days; assay type: functional, organism-based; set-up: dose 4 mg/kg
# Outline: (§2)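 Mice were infected ip with T. b. brucei AnTat1.1E and treated ip once daily starting 2 h later. Where stated, 0.2 mg/kg deoxycoformycin was co-given. Vehicle was PBS with 1.25% final DMSO. Parasitemia and weight were recorded every other day, then twice weekly after 30 days. At least six mice per group.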
# [4] = system: Trypanosoma brucei brucei; assay: Trypanocidal activity against bloodstream stage of Trypanosoma brucei brucei AnTat1.1E after 72 hrs by WST-1 assay in presence of deoxycoformycin; assay type: functional, organism-based; outline: as §1
# [5] = system: Trypanosoma brucei brucei; assay: Trypanocidal activity against bloodstream stage of Trypanosoma brucei brucei AnTat1.1E infected in C57BL6J (B6) mouse assessed as reduction of parasitemia at 4 mg/kg, ip qd administered for 3 days measured after 40 days in presence of deoxycoformycin; assay type: functional, organism-based; set-up: dose 4 mg/kg; outline: as §2
# [6] = system: Trypanosoma brucei brucei; assay: Trypanocidal activity against bloodstream stage of Trypanosoma brucei brucei AnTat1.1E infected in C57BL6J (B6) mouse assessed as reduction of parasitemia at 4 mg/kg, ip qd administered for 10 days measured after 19 to 30 days; assay type: functional, organism-based; set-up: dose 4 mg/kg; outline: as §2
# L929 = assay: Cytotoxicity against mouse L929 cells assessed as cell viability after 72 hrs by WST-1 assay; assay type: cell-based; conditions: L929, 72 h
# Outline: (§3)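 MOLT4 (10⁴/well) or L929 (5 × 10³/well) cells were kept in RPMI with 10% FCS and exposed to serial dilutions for 72 h at 37 °C, 5% CO₂. Final DMSO was at most 0.25%. Where stated, 1.5 μM deoxycoformycin was co-added. WST-1 was added for 2 h and A450 read. EC50 came from variable-slope nonlinear fits; triplicate cultures.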
# MOLT-4 [7] = assay: Cytotoxicity against human MOLT4 cells assessed as cell viability after 72 hrs by WST-1 assay in presence of deoxycoformycin; assay type: cell-based; conditions: MOLT-4, 72 h; outline: as §3
# Trypanosoma brucei [8] = assay: Trypanocidal activity against bloodstream stage of Trypanosoma brucei after 72 hrs by WST-1 assay; assay type: functional, organism-based; outline: as §1
# [9] = system: Trypanosoma brucei brucei; assay: Trypanocidal activity against bloodstream stage of Trypanosoma brucei brucei AnTat1.1E after 72 hrs by WST-1 assay in presence of adenosine kinase inhibitor ABT702; assay type: functional, organism-based
# [10] = system: Trypanosoma brucei brucei; assay: Trypanocidal activity against bloodstream stage of Trypanosoma brucei brucei AnTat1.1E infected in C57BL6J (B6) mouse assessed as reduction of parasitemia at 2 mg/kg, ip qd administered for 3 days measured after 40 days in presence of deoxycoformycin; assay type: functional, organism-based; set-up: dose 2 mg/kg; outline: as §2
# Trypanosoma brucei [11] = assay: Trypanocidal activity against Trypanosoma brucei; assay type: functional, organism-based; outline: as §1
# Trypanosoma brucei [12] = assay: Trypanocidal activity against bloodstream stage of Trypanosoma brucei after 72 hrs by WST-1 assay in presence of deoxycoformycin; assay type: functional, organism-based; outline: as §1
# [13] = system: Trypanosoma brucei brucei; assay: Trypanocidal activity against bloodstream stage of Trypanosoma brucei brucei AnTat1.1E infected in C57BL6J (B6) mouse assessed as reduction of parasitemia at 2 mg/kg, ip qd measured after 30 days; assay type: functional, organism-based; set-up: dose 2 mg/kg; outline: as §2
# MOLT-4 [14] = assay: Cytotoxicity against human MOLT4 cells assessed as cell viability after 72 hrs by WST-1 assay; assay type: cell-based; conditions: MOLT-4, 72 h; outline: as §3
# Caco-2 = assay: Efflux ratio of apparent permeability across basolateral to apical side over apical to basolateral side in human Caco2 cells at 10 uM by LC-MS/MS analysis; conditions: caco-2, 10 µM
# [15] = Metabolic stability in CD-1 mouse liver microsomes at 1 uM by LC-MS/MS analysis; assay type: ADME, Microsome
# Outline: (§4)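 Pooled human or male CD-1 mouse liver microsomes (0.5 mg/mL) were incubated with 1 μM compound in 0.1 M phosphate pH 7.4, started with 1 mM NADPH. Sampling was at 0, 5, 15 and 40 min, quenched with cold acetonitrile containing warfarin internal standard. Analysis was LC-MS/MS on a relative basis; intrinsic clearance by the well-stirred model. Midazolam and dextromethorphan were CYP controls.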
# [16] = system: Trypanosoma brucei brucei; assay: Trypanocidal activity against bloodstream stage of Trypanosoma brucei brucei AnTat1.1E infected in acute C57BL6J (B6) mouse HAT model assessed as day of parasitemia relapse at 5 mg/kg, po qd administered for 5 days in presence of deoxycoformycin; assay type: functional
# [17] = Apparent terminal half life in C57BL/6 mouse at 25 mg/kg, ip; assay type: ADME, organism-based; set-up: dose 25 mg/kg, route intraperitoneal; conditions: in vivo, read-out: betat1/2(app) (converted)
# [18] = system: Trypanosoma brucei brucei; assay: Trypanocidal activity against bloodstream stage of Trypanosoma brucei brucei AnTat1.1E infected in acute C57BL6J (B6) mouse HAT model assessed as day of parasitemia relapse at 15 mg/kg, po qd administered for 5 days; assay type: functional
# [19] = Apparent terminal half life in C57BL/6 mouse at 25 mg/kg, po; assay type: ADME, organism-based; set-up: dose 25 mg/kg, route oral; conditions: in vivo, read-out: betat1/2(app) (converted)
# [20] = Tmax in C57BL/6 mouse at 25 mg/kg, po and ip; assay type: ADME, organism-based; set-up: dose 25 mg/kg, route oral; conditions: in vivo
# [21] = Cmax in C57BL/6 mouse at 25 mg/kg, po; assay type: ADME, organism-based; set-up: dose 25 mg/kg, route oral; conditions: in vivo
# [22] = Apparent initial half life in C57BL/6 mouse at 25 mg/kg, po; assay type: ADME, organism-based; set-up: dose 25 mg/kg, route oral; conditions: in vivo, read-out: alphat1/2(app) (converted)
# [23] = Cmax in C57BL/6 mouse at 25 mg/kg, ip; assay type: ADME, organism-based; set-up: dose 25 mg/kg, route intraperitoneal; conditions: in vivo
# [24] = Apparent permeability across apical to basolateral side in human Caco2 cells at 10 uM by LC-MS/MS analysis; assay type: ADME, cell-based; conditions: Caco-2
# Outline: (§5)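 Caco-2 monolayers (passage 94–105) were used on day 21 on permeable filters. Transport was run in both directions at pH 7.4 on both sides, 37 °C, 500 rpm stirring. The receiver side was sampled at 15, 30 and 60 min, the donor side at 60 min for mass balance. Mannitol served as integrity marker. LC-MS/MS used a 10–1000 nM external standard curve.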
# Liver microsome = assay: Metabolic stability in human liver microsomes at 1 uM by LC-MS/MS analysis; assay type: ADME; outline: as §4
# [25] = Apparent permeability across apical to basolateral side in human Caco2 cells assessed as compound recovery at 10 uM by LC-MS/MS analysis; assay type: ADME, cell-based; conditions: Caco-2, read-out: Papp; outline: as §5
# [26] = Fraction unbound in human plasma at 10 uM after 4 hrs by equilibrium dialysis method; assay type: ADME, cell-free
# Outline: (§6)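 Pooled human plasma (four donors) was spiked with 10 μM final compound. It was dialysed against isotonic phosphate buffer pH 7.4 for 4 h at 37 °C by rapid equilibrium dialysis. A separate sealed plasma sample was held 4 h at 37 °C for stability. Samples were methanol-precipitated and quantified by LC-MS/MS.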
# [27] = system: Trypanosoma brucei brucei; assay: Trypanocidal activity against bloodstream stage of Trypanosoma brucei brucei AnTat1.1E infected in acute C57BL6J (B6) mouse HAT model assessed as reduction of parasitemia at 30 mg/kg, po qd administered for 6 days measured after 90 days; assay type: functional, organism-based; set-up: dose 30 mg/kg
# [28] = Apparent initial half life in C57BL/6 mouse at 25 mg/kg, ip; assay type: ADME, organism-based; set-up: dose 25 mg/kg, route intraperitoneal; conditions: in vivo, read-out: alphat1/2(app) (converted)
# [29] = system: Trypanosoma brucei brucei; assay: Trypanocidal activity against bloodstream stage of Trypanosoma brucei brucei AnTat1.1E infected in acute C57BL6J (B6) mouse HAT model assessed as day of parasitemia relapse at 1 mg/kg, po bid administered for 5 days; assay type: functional
# [30] = Metabolic stability in human plasma at 10 uM measured over 4 hrs by LC-MS/MS analysis; assay type: ADME, cell-free; conditions: read-out: Stability; outline: as §6
# [31] = system: Trypanosoma brucei brucei; assay: Trypanocidal activity against bloodstream stage of Trypanosoma brucei brucei AnTat1.1E infected in acute C57BL6J (B6) mouse HAT model assessed as day of parasitemia relapse at 5 mg/kg, po qd administered for 5 days; assay type: functional
# [32] = Apparent permeability across basolateral to apical side in human Caco2 cells assessed as compound recovery at 10 uM by LC-MS/MS analysis; assay type: ADME, cell-based; conditions: Caco-2, read-out: Papp; outline: as §5
# [33] = Apparent permeability across basolateral to apical side in human Caco2 cells at 10 uM by LC-MS/MS analysis; assay type: ADME, cell-based; conditions: Caco-2; outline: as §5
smiles,measurement,setting,value
Nc1nc(Cl)nc2c1ncn2[C@@H]1O[C@H](CO)C[C@H]1O,IC50,[1]; read-out: IC50,> 50000 nM
same,Ki,[2],3970 nM
CCCCCCCC(=O)Nc1ncnc2c1ncn2[C@@H]1O[C@H](CO)C[C@H]1O,IC50,[1]; read-out: IC50(app),28 nM
same,Activity,[3],Active
same,IC50,[4],1 nM
same,Activity,[5],Active
same,Activity,[6],inactive
same,IC50,L929,18600 nM
OC[C@@H]1C[C@@H](O)[C@H](n2cnc3cncnc32)O1,IC50,[1]; read-out: IC50,8790 nM
same,IC50,L929,> 100000 nM
Nc1nc(NCCO)nc2c1ncn2[C@@H]1O[C@H](CO)C[C@H]1O,IC50,[1]; read-out: IC50,> 50000 nM
Nc1[nH]c(Cl)nc2ncnc1-2,Ki,[2],2600 nM
Nc1nc(F)nc2c1ncn2[C@@H]1O[C@H](CO)C[C@@H]1O,IC50,[1]; read-out: IC50,> 100000 nM
Nc1nc(F)nc2c1ncn2[C@@H]1O[C@H](CO)[C@@H](O)[C@H]1O,IC50,[1]; read-out: IC50,> 100000 nM
same,Ki,[2],2710 nM
Nc1[nH]cnc2ncnc1-2 [ADENINE],Ki,[2],280 nM
Nc1nc(F)nc2nc[nH]c12,IC50,[1]; read-out: IC50,> 100000 nM
same,Ki,[2],900 nM
OC[C@H]1O[C@@H](n2cnc3cncnc32)[C@H](O)[C@@H]1O [NEBULARINE],IC50,[1]; read-out: IC50,1150 nM
same,IC50,L929,2370 nM
Nc1nc(Cl)nc2c1ncn2[C@@H]1O[C@H](CO)[C@@H](O)[C@H]1O,Ki,[2],9650 nM
Nc1ncnc2c1ncn2[C@@H]1O[C@H](CO)[C@@H](O)[C@@H]1O [VIDARABINE],IC50,[1]; read-out: IC50,> 100000 nM
Nc1ncnc2c1ncn2[C@@H]1O[C@H](CO)C[C@H]1O [CORDYCEPIN],IC50,[1]; read-out: IC50,30 nM
same,IC50,MOLT-4 [7],100 nM
same,Ki,[2],180 nM
same,IC50,Trypanosoma brucei [8],42 nM
same,Activity,[9],inactive
same,Activity,[10],Active
same,IC50,Trypanosoma brucei [11],32 nM
same,IC50,Trypanosoma brucei [12],1.2 nM
same,Activity,[13],inactive
same,IC50,MOLT-4 [14],≥ 100000 nM
same,IC50,L929,28700 nM
Nc1nc(F)nc2c1ncn2[C@@H]1O[C@H](CO)C[C@H]1O,IC50,[1]; read-out: IC50,170 nM
same,Ratio,Caco-2,0.5
same,Stability,[15],Stable
same,Time,[16],5 days
same,IC50,MOLT-4 [7],2130 nM
same,half-life,[17],366 min
same,Ki,[2],960 nM
same,IC50,Trypanosoma brucei [8],176 nM
same,Time,[18],7 days
same,Activity,[9],inactive
same,half-life,[19],408 min
same,Tmax,[20],30 min
same,IC50,Trypanosoma brucei [12],170 nM
same,Cmax,[21],4 µM
same,half-life,[22],54 min
same,Cmax,[23],9.17 µM
same,Papp A→B at 10 µM,[24],3 ×10⁻⁶ cm/s
same,Stability,Liver microsome,Stable
same,recovery at 10 µM,[25],102%
same,"fraction unbound at 4 h, 10 µM",[26],1
same,Activity,[27],Active
same,half-life,[28],36 min
same,IC50,MOLT-4 [14],2440 nM
same,Time,[29],2 days
same,"remaining at 4 h, 10 µM",[30],98%
same,Time,[31],7 days
same,recovery at 10 µM,[32],104%
same,Papp B→A at 10 µM,[33],1.4 ×10⁻⁶ cm/s
Nc1ncnc2c1ncn2[C@@H]1O[C@H](CO)[C@H]2O[C@H]21,IC50,[1]; read-out: IC50,> 100000 nM
